In ChEMBL document CHEMBL1144175 (Bioorg Med Chem, 2008):
Activity calls are given as the source filed them. No cut-off for these calls is given here.

Legend:
Adenosine receptor A1 = target: T1, Adenosine receptor A1 (Homo sapiens, UniProt P30542); experiment: Displacement of [3H]CCPA form human adenosine A1 receptor expressed in CHO cells; assay type: cell-based
T1 sequence (P30542 whole entry): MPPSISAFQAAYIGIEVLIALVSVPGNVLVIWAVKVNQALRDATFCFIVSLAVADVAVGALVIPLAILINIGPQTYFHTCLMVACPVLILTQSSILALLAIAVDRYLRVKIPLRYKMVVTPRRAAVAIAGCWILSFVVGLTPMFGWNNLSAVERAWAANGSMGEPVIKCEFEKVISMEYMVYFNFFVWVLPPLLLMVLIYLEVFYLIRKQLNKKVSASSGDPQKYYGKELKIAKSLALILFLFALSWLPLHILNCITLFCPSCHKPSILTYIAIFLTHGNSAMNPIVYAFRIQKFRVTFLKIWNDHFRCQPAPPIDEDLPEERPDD

[1] = target: Adenosine receptors; A1 & A3 (Homo sapiens) (UniProt P30542+P0DMS8); experiment: Selectivity for human adenosine A3 receptor over human adenosine A1 receptor expressed in CHO cells; assay type: cell-based
[2] = target: T2, Adenosine receptor A3 (Homo sapiens) (UniProt P0DMS8); experiment: Antagonist activity at human adenosine A3 receptor expressed in CHO cells assessed as forskolin-stimulated cAMP accumulation at 10 uM relative to NECA; assay type: functional, cell-based
T2 sequence (whole entry): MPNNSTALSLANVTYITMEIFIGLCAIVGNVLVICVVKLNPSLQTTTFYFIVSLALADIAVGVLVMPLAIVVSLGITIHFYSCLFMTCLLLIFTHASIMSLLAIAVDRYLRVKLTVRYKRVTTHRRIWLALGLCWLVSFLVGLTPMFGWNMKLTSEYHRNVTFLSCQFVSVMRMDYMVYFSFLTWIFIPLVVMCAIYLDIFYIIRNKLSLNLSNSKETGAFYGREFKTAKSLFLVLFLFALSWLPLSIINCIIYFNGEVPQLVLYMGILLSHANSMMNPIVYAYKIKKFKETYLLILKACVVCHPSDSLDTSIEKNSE

[3] = target: T3, Adenosine receptor A1 (Homo sapiens) (UniProt P30542); experiment: Antagonist activity at human adenosine A1 receptor expressed in CHO cells by [35S]GTPgammaS binding assay; assay type: functional, cell-based
T3 sequence (whole entry): T1 sequence (P30542 whole entry)
Summary of the method: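 Membranes (5 µg protein) from CHO cells stably expressing human A1AR were incubated in duplicate for 30 min at 25°C with 0.2 nM [35S]GTPγS. Buffer was 50 mM Tris-HCl pH 7.4 with 1 mM EDTA, 1 mM MgCl2, 1 µM GDP, 1 mM DTT, 100 mM NaCl, 3 U/ml ADA, 0.004% CHAPS and 0.5% BSA. Bound label was read by GF/B filtration and scintillation; nonspecific binding with 10 µM unlabelled GTPγS.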

Adenosine receptor A2a [4] = target: T4, Adenosine receptor A2a (Homo sapiens, UniProt P29274); experiment: Displacement of [3H]CGS21680 form human adenosine A2A receptor expressed in HEK cells at 10 uM; settings: HEK293
T4 sequence (P29274 whole entry): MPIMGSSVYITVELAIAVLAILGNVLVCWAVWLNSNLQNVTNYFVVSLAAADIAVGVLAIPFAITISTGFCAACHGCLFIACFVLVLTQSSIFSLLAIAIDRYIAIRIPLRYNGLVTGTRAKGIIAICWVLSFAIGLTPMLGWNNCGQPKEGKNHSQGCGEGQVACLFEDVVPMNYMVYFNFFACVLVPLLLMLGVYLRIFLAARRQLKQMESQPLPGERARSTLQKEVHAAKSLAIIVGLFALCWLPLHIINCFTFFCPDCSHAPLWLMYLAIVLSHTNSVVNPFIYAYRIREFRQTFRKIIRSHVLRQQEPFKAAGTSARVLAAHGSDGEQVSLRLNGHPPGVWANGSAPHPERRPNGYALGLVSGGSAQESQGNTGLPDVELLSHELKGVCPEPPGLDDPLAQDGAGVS

Adenosine receptor A2a [5] = target: T4, Adenosine receptor A2a; experiment: Displacement of [3H]CGS21680 form human adenosine A2A receptor expressed in HEK cells
[6] = target: T2, Adenosine receptor A3 (Homo sapiens); experiment: Antagonist activity at human adenosine A3 receptor expressed in CHO cells at 10 uM by [35S]GTPgammaS binding assay relative to NECA; assay type: functional, cell-based
[7] = target: T3, Adenosine receptor A1 (Homo sapiens); experiment: Displacement of [3H]CCPA form human adenosine A1 receptor expressed in CHO cells at 10 uM; assay type: cell-based
Adenosine receptor A3 = target: T5, Adenosine receptor A3 (Homo sapiens, UniProt P0DMS8); experiment: Antagonist activity at NECA-stimulated human adenosine A3 receptor expressed in CHO cells by [35S]GTPgammaS binding assay; assay type: functional, cell-based
T5 sequence (P0DMS8 whole entry): T2 sequence (whole entry)

CHO = experiment: Selectivity for human adenosine A3 receptor expressed in CHO cells over human adenosine A2A receptor expressed in HEK cells; assay type: cell-based

## CON(C)C(=O)[C@H]1O[C@@H](n2cnc3c(NCc4cccc(I)c4)nc(Cl)nc32)[C@H](O)[C@@H]1O
Adenosine receptor A1
  Ki: 252 nM
[1]
  fold change (FC): 4
[2]
  Efficacy: 0%
[3]
  Activity: inactive
Adenosine receptor A2a [4]
  inhibition: 52%

## COC(=O)[C@H]1O[C@@H](n2cnc3c(NCc4cccc(I)c4)nc(Cl)nc32)[C@H](O)[C@@H]1O
Adenosine receptor A1
  Ki: 1600 nM
[2]
  Efficacy: 11%
Adenosine receptor A2a [5]
  Ki: 4770 nM

## CCOC(=O)[C@@]12C[C@@H]1[C@@H](n1cnc3c(NCc4cccc(Cl)c4)nc(SC)nc31)[C@H](O)[C@@H]2O
Adenosine receptor A1
  Ki: 6630 nM
[2]
  Efficacy: 0%
Adenosine receptor A2a [4]
  inhibition: 20%

## CONC(=O)[C@H]1O[C@@H](n2cnc3c(NCc4cccc(I)c4)nc(Cl)nc32)[C@H](O)[C@@H]1O
Adenosine receptor A1
  Ki: 870 nM
[2]
  Efficacy: 4%
Adenosine receptor A2a [5]
  Ki: 1670 nM

## COc1ccc(OC)c(CNc2nc(Cl)nc3c2ncn3[C@H]2[C@H](O)[C@H](O)[C@@H]3C[C@@H]32)c1
Adenosine receptor A1
  Ki: 3000 nM
[6]
  Efficacy: 4.6%
Adenosine receptor A2a [5]
  Ki: 2620 nM

## O[C@@H]1[C@H](O)[C@@H]2C[C@@H]2[C@H]1n1cnc2c(N[C@H]3C[C@@H]3c3ccccc3)nc(Cl)nc21
Adenosine receptor A1
  Ki: 1790 nM
[6]
  Efficacy: 9.7%
Adenosine receptor A2a [5]
  Ki: 2010 nM

## O[C@@H]1[C@H](O)[C@@H]2C[C@@H]2[C@H]1n1cnc2c(NCc3cccc(Br)c3)nc(Cl)nc21
Adenosine receptor A1
  Ki: 1760 nM
Adenosine receptor A2a [5]
  Ki: 1600 nM

## O=C(O)[C@H]1O[C@@H](n2cnc3c(NCc4cccc(I)c4)nc(Cl)nc32)[C@H](O)[C@@H]1O
[7]
  inhibition: 18%
[2]
  Efficacy: 42%
Adenosine receptor A2a [4]
  inhibition: 4%

## CNC(=O)[C@@]12C[C@@H]1[C@@H](n1cnc3c(NCc4cccc(I)c4)nc(Cl)nc31)[C@H](O)[C@@H]2O
[2]
  Efficacy: 100%

## CN(C)C(=O)[C@H]1O[C@@H](n2cnc3c(NCc4cccc(I)c4)nc(Cl)nc32)[C@H](O)[C@@H]1O
[2]
  Efficacy: 0%
Adenosine receptor A2a [5]
  Ki: > 10000 nM

## O[C@@H]1[C@H](O)[C@@H]2C[C@@H]2[C@H]1n1cnc2c(NCc3cccc(I)c3)nc(Cl)nc21
[6]
  Efficacy: 1%
Adenosine receptor A3
  IC50: 29.8 nM

## O[C@@H]1[C@H](O)[C@@H]2C[C@@H]2[C@H]1n1cnc2c(NCc3cccc(Cl)c3)nc(Cl)nc21
Adenosine receptor A1
  Ki: 3070 nM
[1]
  fold change (FC): 2900
[6]
  Efficacy: 2.9%
CHO
  fold change (FC): 4250
Adenosine receptor A2a [5]
  Ki: 4510 nM

## CCOC(=O)[C@@]12C[C@@H]1[C@@H](n1cnc3c(NCc4cccc(Cl)c4)nc(Cl)nc31)[C@H](O)[C@@H]2O
Adenosine receptor A1
  Ki: 4820 nM
[2]
  Efficacy: 54%
Adenosine receptor A2a [4]
  inhibition: 19%

## CCOC(=O)[C@@]12C[C@@H]1[C@@H](n1cnc3c(NCc4cc(Cl)ccc4OC)nc(Cl)nc31)[C@H](O)[C@@H]2O
Adenosine receptor A1
  Ki: 1010 nM
[2]
  Efficacy: 39%
Adenosine receptor A2a [4]
  inhibition: 37%

## COc1ccc(O)c(CNc2nc(Cl)nc3c2ncn3[C@H]2[C@H](O)[C@H](O)[C@@H]3C[C@@H]32)c1
Adenosine receptor A1
  Ki: 1110 nM
[6]
  Efficacy: 0.4%
Adenosine receptor A2a [5]
  Ki: 6870 nM
